# Measurements reported in ChEMBL document CHEMBL2380254, “Optimization of tocotrienols as antiproliferative and antimigratory leads” (Eur J Med Chem, 2013).
# Legend:
# Type in all cases: functional
# CCRF-CEM = test: Growth inhibition of human CCRF-CEM cells after 48 hrs by sulforhodamine B assay
# Summary of the method: (§1)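 NCI-60 screen: cells in RPMI 1640 with 5% FBS and 2 mM glutamine, 5000–40,000 cells/well, preincubated 24 h. Five concentrations (10-fold dilutions; 100 to 0.001 µM) applied for 48 h at 37 °C. TCA fixation, SRB stain, absorbance at 515 nm. Time-zero plates included; GI50 where 100×(T−T0)/(C−T0)=50.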
# [1] = Growth inhibition of human HCC2998 cells assessed as cell growth at 10 uM after 48 hrs by sulforhodamine B assay; details: HCC 2998, 48 h, read-out: Activity
# Summary of the method: (§2)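 NCI-60 single-dose screen at 10 µM: cells in RPMI 1640 with 5% FBS, preincubated 24 h, then exposed 48 h at 37 °C. TCA fixation (16% final for suspension cells), SRB staining, absorbance 515 nm. Percent growth relative to time-zero and untreated control plates; negative values indicate cell kill.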
# SNB-19 = test: Growth inhibition of human SNB19 cells assessed as cell growth at 10 uM after 48 hrs by sulforhodamine B assay; details: SNB-19, 48 h, read-out: Activity
# Summary of the method: (§3)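 Single-dose NCI-60 test at 10 µM. Cells were grown in RPMI 1640 with 5% FBS and 2 mM L-glutamine, preincubated 24 h, with T0 plates TCA-fixed. Exposure was 48 h at 37 °C, 5% CO2. Cells were fixed with cold TCA (final 10%, 4 °C, 60 min), stained with SRB and read at 515 nm. Percent growth was taken relative to T0 and untreated control; negative values denote cell kill.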
# A498 = test: Growth inhibition of human A498 cells assessed as cell growth at 10 uM after 48 hrs by sulforhodamine B assay; details: A498, 48 h, read-out: Activity; summary of the method: as §2
# HL-60(TB) = test: Growth inhibition of human HL-60(TB) cells assessed as cell growth at 10 uM after 48 hrs by sulforhodamine B assay; details: HL-60, 48 h, read-out: Activity
# Summary of the method: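 NCI-60 single-dose screen run at 10 µM on HL-60(TB) suspension cells in RPMI 1640 with 5% FBS and 2 mM L-glutamine. Cells were preincubated for 24 h, with a time-zero plate fixed then. Exposure lasted 48 h at 37 °C. Settled cells were fixed with TCA (16% final), stained with SRB and read at 515 nm. Percent growth is relative to control and T0.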
# NCI-H226 = test: Growth inhibition of human NCI-H226 cells after 48 hrs by sulforhodamine B assay; details: NCI-H226, 48 h
# Summary of the method: (§4)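 NCI-60 panel cells grown in RPMI 1640 with 5% FBS and 2 mM L-glutamine, seeded at 5000–40,000 cells/well and preincubated 24 h. Five 10-fold dilutions (0.001–100 µM) from DMSO stocks were added for 48 h at 37 °C. Adherent cells were fixed with cold TCA (10% final) for 60 min at 4 °C, stained with 0.4% SRB, and read at 515 nm. GI50 was set where 100×(T−T0)/(C−T0)=50.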
# HCT-15 = test: Growth inhibition of human HCT15 cells assessed as cell growth at 10 uM after 48 hrs by sulforhodamine B assay; details: HCT-15, 48 h, read-out: Activity; summary of the method: as §2
# UACC-257 = test: Growth inhibition of human UACC257 cells assessed as cell growth at 10 uM after 48 hrs by sulforhodamine B assay; details: UACC-257, 48 h, read-out: Activity; summary of the method: as §3
# OVCAR-5 = test: Growth inhibition of human OVCAR5 cells after 48 hrs by sulforhodamine B assay; details: OVCAR-5, 48 h; summary of the method: as §4
# HT-29 = test: Growth inhibition of human HT-29 cells after 48 hrs by sulforhodamine B assay; details: HT-29, 48 h; summary of the method: as §1
# HCT-116 [2] = test: Growth inhibition of human HCT116 cells assessed as cell growth at 10 uM after 48 hrs by sulforhodamine B assay; details: HCT-116, 48 h, read-out: Activity; summary of the method: as §2
# UO-31 = test: Growth inhibition of human UO31 cells after 48 hrs by sulforhodamine B assay; details: UO-31, 48 h
# Summary of the method: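 NCI-60 five-dose screen. Cells were grown in RPMI 1640 with 5% FBS and 2 mM L-glutamine, plated at 5000–40,000 cells/well and incubated 24 h before dosing, with T0 plates TCA-fixed. DMSO stocks were diluted to doses of […] and exposed 48 h at 37 °C, 5% CO2. Cells were fixed with cold TCA (final 10%, 60 min, 4 °C), stained with 0.4% SRB in 1% acetic acid for 10 min, solubilized in 10 mM trizma base and read at 515 nm. GI50 is where 100×(T−T0)/(C−T0)=50.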
# RPMI-8226 = test: Growth inhibition of human RPMI8226 cells after 48 hrs by sulforhodamine B assay; details: RPMI-8226, 48 h
# Summary of the method: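 NCI-60 suspension lines in RPMI 1640 with 5% FBS and 2 mM L-glutamine, preincubated 24 h. A five-concentration 10-fold series (0.001–100 µM) was given for 48 h at 37 °C. Settled cells were fixed with 80% TCA (16% final), stained with SRB, and read at 515 nm. GI50 was taken where 100×(T−T0)/(C−T0)=50, with T0 plates fixed at drug addition.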
# SF-268 = test: Growth inhibition of human SF268 cells after 48 hrs by sulforhodamine B assay; details: SF-268, 48 h; summary of the method: as §4
# HCT-116 [3] = test: Growth inhibition of human HCT116 cells after 48 hrs by sulforhodamine B assay; details: HCT-116, 48 h; summary of the method: as §1
# ACHN = test: Growth inhibition of human ACHN cells after 48 hrs by sulforhodamine B assay; summary of the method: as §1
# HOP-62 = test: Growth inhibition of human HOP62 cells after 48 hrs by sulforhodamine B assay; details: HOP-62, 48 h; summary of the method: as §1
# SK-MEL-28 = test: Growth inhibition of human SK-MEL-28 cells assessed as cell growth at 10 uM after 48 hrs by sulforhodamine B assay; details: SK-MEL-28, 48 h, read-out: Activity
# Summary of the method: (§5)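 Single-dose NCI-60 screen: adherent cells in RPMI 1640 with 5% FBS were exposed to 10 µM for 48 h at 37 °C after a 24 h preincubation. They were fixed in situ with cold TCA (10% final), stained with 0.4% SRB in 1% acetic acid, solubilized in 10 mM Tris base, and read at 515 nm. Percent growth was taken relative to time-zero and control plates.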
# A549 = test: Growth inhibition of human A549/ATCC cells after 48 hrs by sulforhodamine B assay; details: A549, 48 h; summary of the method: as §1
# MDA-MB-435 = test: Growth inhibition of human MDA-MB-435 cells assessed as cell growth at 10 uM after 48 hrs by sulforhodamine B assay; details: MDA-MB-435, 48 h, read-out: Activity; summary of the method: as §5
# Malme-3M = test: Growth inhibition of human MALME-3M cells after 48 hrs by sulforhodamine B assay; summary of the method: as §4
# SK-MEL-5 = test: Growth inhibition of human SK-MEL-5 cells assessed as cell growth at 10 uM after 48 hrs by sulforhodamine B assay; details: SK-MEL-5, 48 h, read-out: Activity; summary of the method: as §5
smiles,measurement,setting,value
CC(C)=CCC/C(C)=C/CC/C(C)=C/CC[C@]1(C)CCc2c3c(cc(C)c2O1)OCN(CCCCO)C3,GI50,CCRF-CEM,14.5 µM
same,growth at 10 µM,[1],-88.7%
same,growth at 10 µM,SNB-19,-28.3%
same,growth at 10 µM,A498,103%
same,growth at 10 µM,HL-60(TB),-2.37%
same,GI50,NCI-H226,15.3 µM
same,growth at 10 µM,HCT-15,-53.9%
same,growth at 10 µM,UACC-257,98.1%
same,GI50,OVCAR-5,17.3 µM
same,GI50,HT-29,8.33 µM
same,growth at 10 µM,HCT-116 [2],-96.7%
same,GI50,UO-31,12.2 µM
same,GI50,RPMI-8226,20.4 µM
same,GI50,SF-268,17.7 µM
same,GI50,HCT-116 [3],16 µM
same,GI50,ACHN,16.3 µM
same,GI50,HOP-62,16.2 µM
same,growth at 10 µM,SK-MEL-28,0.63%
same,GI50,A549,15.5 µM
same,growth at 10 µM,MDA-MB-435,-31.8%
same,GI50,Malme-3M,22.4 µM
same,growth at 10 µM,SK-MEL-5,37.1%
CC(C)=CCC/C(C)=C/CC/C(C)=C/CC[C@]1(C)CCc2c3c(c(C)c(C)c2O1)OCN(CCCCCO)C3,GI50,CCRF-CEM,7.83 µM
same,growth at 10 µM,[1],60.8%
same,growth at 10 µM,SNB-19,86.5%
same,growth at 10 µM,A498,97.4%
same,growth at 10 µM,HL-60(TB),37.2%
same,GI50,NCI-H226,6.19 µM
same,growth at 10 µM,HCT-15,105%
same,growth at 10 µM,UACC-257,110%
same,GI50,OVCAR-5,5.93 µM
same,GI50,HT-29,3.74 µM
same,growth at 10 µM,HCT-116 [2],36.1%
same,GI50,UO-31,4.64 µM
same,GI50,RPMI-8226,9.91 µM
same,GI50,SF-268,7.13 µM
same,GI50,HCT-116 [3],5.25 µM
same,GI50,ACHN,5.74 µM
same,GI50,HOP-62,5.9 µM
same,growth at 10 µM,SK-MEL-28,99.7%
same,GI50,A549,6.19 µM
same,growth at 10 µM,MDA-MB-435,35.5%
same,GI50,Malme-3M,6.9 µM
same,growth at 10 µM,SK-MEL-5,108%
CC(C)=CCC/C(C)=C/CC/C(C)=C/CC[C@]1(C)CCc2c3c(cc(C)c2O1)OCN(C1CCN(Cc2ccccc2)CC1)C3,GI50,CCRF-CEM,0.308 µM
same,growth at 10 µM,[1],-36.1%
same,growth at 10 µM,SNB-19,68.2%
same,growth at 10 µM,A498,63.2%
same,growth at 10 µM,HL-60(TB),-18.9%
same,GI50,NCI-H226,2.21 µM
same,growth at 10 µM,HCT-15,86.4%
same,growth at 10 µM,UACC-257,93%
same,GI50,OVCAR-5,2.17 µM
same,GI50,HT-29,1.84 µM
same,growth at 10 µM,HCT-116 [2],-81.9%
same,GI50,UO-31,1.51 µM
same,GI50,RPMI-8226,0.324 µM
same,GI50,SF-268,1.67 µM
same,GI50,HCT-116 [3],0.576 µM
same,GI50,ACHN,1.88 µM
same,GI50,HOP-62,1.82 µM
same,growth at 10 µM,SK-MEL-28,60%
same,GI50,A549,1.57 µM
same,growth at 10 µM,MDA-MB-435,3.07%
same,GI50,Malme-3M,2.13 µM
same,growth at 10 µM,SK-MEL-5,110%
CC(C)=CCC/C(C)=C/CC/C(C)=C/CC[C@]1(C)CCc2c3c(c(C)c(C)c2O1)OCN(CCCCCCCCO)C3,GI50,CCRF-CEM,3.34 µM
same,growth at 10 µM,[1],-87%
same,growth at 10 µM,SNB-19,73.6%
same,growth at 10 µM,A498,117%
same,growth at 10 µM,HL-60(TB),31%
same,GI50,NCI-H226,2.79 µM
same,growth at 10 µM,HCT-15,75.3%
same,growth at 10 µM,UACC-257,119%
same,GI50,OVCAR-5,2.83 µM
same,GI50,HT-29,3.26 µM
same,growth at 10 µM,HCT-116 [2],-92.9%
same,GI50,UO-31,2.37 µM
same,GI50,RPMI-8226,3.13 µM
same,GI50,SF-268,2.78 µM
same,GI50,HCT-116 [3],2.95 µM
same,GI50,ACHN,2.62 µM
same,GI50,HOP-62,2.81 µM
same,growth at 10 µM,SK-MEL-28,82.9%
same,GI50,A549,2.5 µM
same,growth at 10 µM,MDA-MB-435,-21.4%
same,GI50,Malme-3M,3.14 µM
same,growth at 10 µM,SK-MEL-5,83.7%
